Compound activity deposited in PubChem by The Scripps Research Institute Molecular Screening Center.
TAAR1 agonist – human TAAR1 agonism; Q96RJ0; CHO RD-HGA16 TAAR1, Fluo-8 calcium fluorescence; vehicle wells 0%, saturating PEA agonist 100%; activation, % at 3 µM; 0.99% of 360,000 active;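 active = activation above the mean activation of all test compounds in the run plus 3 SD, cut at about 38% in these data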
Target sequence (Q96RJ0 whole entry, looked up): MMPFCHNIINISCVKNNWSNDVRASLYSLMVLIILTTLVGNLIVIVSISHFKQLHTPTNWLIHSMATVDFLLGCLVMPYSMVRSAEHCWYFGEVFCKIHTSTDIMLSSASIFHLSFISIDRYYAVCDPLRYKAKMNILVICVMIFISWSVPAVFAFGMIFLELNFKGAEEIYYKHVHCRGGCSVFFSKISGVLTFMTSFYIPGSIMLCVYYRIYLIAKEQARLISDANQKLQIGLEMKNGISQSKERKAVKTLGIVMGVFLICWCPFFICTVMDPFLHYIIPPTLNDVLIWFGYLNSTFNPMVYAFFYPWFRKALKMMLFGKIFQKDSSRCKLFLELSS
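Assay system – CHO-derived RD-HGA16 cells with stable Gα16 and human TAAR1 · Compound dosing – one-point dosing at 3 µM (nominal) · Incubation – 17-24 h seeding, 75 min 37 °C dye, 30 min RT · Measured by – kinetic Fluo-8 calcium fluorescence · Control set – DMSO vehicle as 0%, PEA at EC100 as 100% · Repeats – single well for each compound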
rCAG RNA binder – molecules binding r(CAG) RNA repeats | 1.3% of 370,000 active | AID 651821 | inhibition, % at 3 µM | r(CAG) RNA repeat, TO-PRO-1 dye displacement fluorescence;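 active = inhibition above the plate cutoff, the mean of all test compounds on that plate plus 3 SD, cut at about 35% in these data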;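 also: higher means more dye released from RNA so lower well fluorescence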
HCV core dimer – blocks dimerization of HCV core protein | inhibition, % at 5 µM | 0.33% of 300,000 active | TR-FRET GST/Flag-core106 dimerization, 1536-well;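 active = inhibition above the mean of all tested compounds plus 3 SD, set per screening campaign, cut at about 45% in these data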
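Material: GST/Flag-tagged HCV core106 proteins. Incubation: 4 h, 22.5 °C incubation. Read-out basis: inhibition (%) from 671 over 617 nm ratio. Measured by: TR-FRET, excitation 340 nm, emission 617 and 671 nm.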
TAAR1 antagonist – human TAAR1 antagonism. Q96RJ0. CHO RD-HGA16 TAAR1, Fluo-8 calcium fluorescence, antagonist. inhibition, % at 3 µM. 1.5% of 360,000 active;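 active = inhibition above a per-plate cutoff, the mean inhibition of test compounds on that plate plus 3 SD, cut at about 49% in these data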
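Test system – hTAAR1-expressing CHO RD-HGA16 cells, Gα16-coupled · Also added – β-PEA at EC80 concentration, post-compound challenge · Compound – 3 µM, single point · Incubation – dye loading 75 min at 37 °C, then 30 min room temperature · Measured by – Fluo-8 intracellular calcium dye fluorescence, real-time kinetic reads · Benchmarks – vehicle and agonist controls · Replicates – singlicate, one well per test compound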
NS3 helicase inh – inhibitors of Hepatitis C virus NS3 helicase | NS3 helicase DNA unwinding, Cy5 molecular beacon fluorescence | inhibition, % at 10.9 µM | 0.56% of 290,000 active;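 active = inhibition above the mean of all tested compounds plus 3 SD, set per campaign, cut at about 35% in these data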
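Assay system – hepatitis C virus NS3 helicase domain fragment enzyme · Buffer or medium – MOPS pH 6.5, MgCl2, DTT, Tween20, BSA · Reagent – Cy5/quencher beacon DNA duplex and ATP to start · Compound – single 10.9 µM dose · Timing – 1 h at 25 °C · Technique – Cy5 beacon fluorescence read at start and 1 h · Measure – % inhibition of unwinding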
TAAR1 nonsel count – counter-screen for TAAR1 antagonists: nonselective antagonists. shares compounds with TAAR1 antagonist. counterscreen cell line, calcium fluorescence, antagonist mode. inhibition, % at 3 µM. 77% of 2,400 active; in the data active = inhibition above about 22%;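 also: CHO-Ga16 host cells stimulated with ATP at an EC80 level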
TAAR1 antag conf – human TAAR1 antagonism, confirmed. AID 651785. shares compounds with TAAR1 antagonist. 40% of 2,400 active. TAAR1-expressing cells, fluorescence antagonist read-out. inhibition, % at 3 µM; in the data active = inhibition above about 49%;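 also: CHO-Ga16 host cells challenged with agonist PEA near its EC80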
Ga16 ag counter – counter-screen for TAAR1 antagonists: nonselective Ga16 agonists | shares compounds with TAAR1 antagonist | Ga16-expressing cells, calcium fluorescence, agonist counterscreen | AID 651953 | 18% of 2,400 active | activation, % at 3 µM; in the data active = activation above about 12%
TAAR1 ag counter – TAAR1 agonism, antagonist counter-screen. activation, % at 3 µM. hTAAR1 cell line, fluorescence activation, agonist mode. 2% of 2,400 active. shares compounds with TAAR1 antagonist. AID 651955; in the data active = activation above about 37%;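 also: CHO cells stably expressing TAAR1 with calcium dye readout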
Of the large screens only hits and unclear results are named; the others gave an inactive call (follow-up assays come after a bar, where shown). Compounds with a hit are over-represented: about 3.7% of the library has one in this group of screens.

CCS(=O)(=O)Nc1ccc2c(c1)C(=O)N(C)[C@@H]1CC[C@H](CC(=O)N3CCCCC3)O[C@H]1CO2	none (no result: TAAR1 agonist, HCV core dimer, TAAR1 antagonist, NS3 helicase inh)
C=CCOc1ccc(/C=C/C(=O)OCc2csc(CC(=O)Nc3ccccc3C)n2)cc1	TAAR1 antagonist 66 (no result: HCV core dimer, NS3 helicase inh) | TAAR1 nonsel count 38 | TAAR1 antag conf 52 | Ga16 ag counter inactive | TAAR1 ag counter inactive
CCOc1ccc(/C=C/C(O)=C2/C(=O)N(C)C3(C)CC2c2ccccc2O3)cc1OC (configuration not stated)	none
CNC(=O)c1ccc(NC(=O)C2CCN(c3ncnc4sc(C)c(C)c34)CC2)cc1	none
CC(C)(C)OC(=O)C[C@H]1C/C=C\C[C@H](CC(=O)N(CCO)Cc2ccccc2)C(=O)N[C@@H](c2ccccc2)COC1=O	TAAR1 antagonist 56 (no result: HCV core dimer, NS3 helicase inh) | TAAR1 nonsel count 30 | TAAR1 antag conf inactive | Ga16 ag counter inactive | TAAR1 ag counter inactive
COC(=O)/C=C/c1ccccc1CN1[C@@H](CC(=O)OC)c2ccccc2S1(=O)=O	TAAR1 antagonist 107 (no result: HCV core dimer, NS3 helicase inh) | TAAR1 nonsel count inactive | TAAR1 antag conf inactive | Ga16 ag counter inactive | TAAR1 ag counter inactive
O=C1N[C@H](Cc2ccccc2)COC(=O)[C@H](Cc2ccc(F)cc2)C/C=C\C[C@@H]1CC(=O)N(CCO)Cc1ccccc1	TAAR1 antagonist 54 (no result: HCV core dimer, NS3 helicase inh) | TAAR1 nonsel count 32 | TAAR1 antag conf 49 | Ga16 ag counter 12 | TAAR1 ag counter inactive
COc1ccc(CN(C)C(=O)C(Cc2ccccc2)NC(=O)c2ccccc2)c(OC)c1 (configuration not stated)	TAAR1 antagonist 67 (no result: NS3 helicase inh) | TAAR1 nonsel count 30 | TAAR1 antag conf 50 | Ga16 ag counter inactive | TAAR1 ag counter inactive
O=C(Cn1c(=O)c2sccc2n(Cc2ccc([N+](=O)[O-])cc2)c1=O)NCCc1ccccc1	none
C=CCn1c(=S)[nH]c2cc(C(=O)Nc3ccc(OC)c(OC)c3)ccc2c1=O	TAAR1 antagonist 62 | TAAR1 nonsel count 33 | TAAR1 antag conf inactive | Ga16 ag counter 12 | TAAR1 ag counter inactive
O=C(CCc1nc2ccccc2c(=O)[nH]1)N1CCN(S(=O)(=O)c2ccc(Cl)c(C(F)(F)F)c2)CC1	TAAR1 antagonist 62 (no result: NS3 helicase inh) | TAAR1 nonsel count 39 | TAAR1 antag conf 50 | Ga16 ag counter 16 | TAAR1 ag counter inactive
O=C(CN1C(=O)C2CC=CCC2C1=O)Nc1nc(-c2ccc(F)c(F)c2)cs1 (configuration not stated)	TAAR1 antagonist 73 (no result: HCV core dimer, NS3 helicase inh) | TAAR1 nonsel count 31 | TAAR1 antag conf 55 | Ga16 ag counter 14 | TAAR1 ag counter inactive
COc1c(F)c(F)c(C(=O)Nc2cccc(Cl)c2N2CCOCC2)c(F)c1F	TAAR1 antagonist 72 | TAAR1 nonsel count inactive | TAAR1 antag conf inactive | Ga16 ag counter inactive | TAAR1 ag counter inactive
O=C(O)C1C(c2ccccc2)C(C(=O)OCCCO)C1c1ccccc1 (configuration not stated)	none
O=C(Nc1ncc(Cc2ccccc2)s1)C1=NCCN1	none
O=C(CCn1c(=S)[nH]c2cc3c(cc2c1=O)OCO3)NCc1ccccc1Cl	none
Cn1c(C(=O)Nc2ccc3c(c2)OCCO3)cc2c(=O)n(C)c3ccccc3c21	TAAR1 antagonist 52 | TAAR1 nonsel count inactive | TAAR1 antag conf inactive | Ga16 ag counter inactive | TAAR1 ag counter inactive
COc1ccccc1NC(=O)OCCCN1CCC2(CCC(C)CC2)C1=O (configuration not stated)	none (no result: TAAR1 agonist, HCV core dimer, TAAR1 antagonist, NS3 helicase inh)
FC(F)(F)c1cc(-c2cccs2)nc2cc(-c3ccccc3)nn12	none
COc1ccc(N(CC(=O)Nc2cc(C)ccc2OC)S(=O)(=O)c2c(C)noc2C)cc1	none
C=CCOc1ccc(/C=C/C(=O)OCC(=O)NCc2cccs2)cc1	TAAR1 antagonist 52 (no result: NS3 helicase inh) | TAAR1 nonsel count 29 | TAAR1 antag conf inactive | Ga16 ag counter inactive | TAAR1 ag counter inactive
CCOC(=O)c1nn(-c2ccc(OC)cc2)c(=O)c2c(N)scc12	none
